Laboratory results published in ChEMBL document CHEMBL1138555, “N-acylated and N,N'-diacylated imidazolidine-2-thione derivatives and N,N'-diacylated tetrahydropyrimidine-2(1H)-thione analogues: synthesis and antiproliferative activity” (Eur J Med Chem, 2009).

Tests used:
MT4 = test: Antiproliferative activity against human MT4 cells assessed as reduction of growth by MTT assay; assay type: functional, cell-based
How it was run: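 MT-4 lymphoblastoid T cells (ATCC) in RPMI 1640 with 10% FCS, penicillin/streptomycin, checked for mycoplasma. 1 × 10⁴ mock-infected cells per well with serial dilutions from a 100 mM DMSO stock. Incubated 4 days at 37 °C, viable cells counted by MTT. IC50 versus untreated controls by linear regression. Mean of three separate experiments.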

HL-60(TB) = test: Growth inhibition of human HL-60(TB) cells after 48 hrs by sulforhodamine B assay; assay type: functional; details: HL-60, 48 h
How it was run: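 NCI 60-cell-line screen protocol: cells exposed to compound at five 10-fold dilutions from 10^-4 to 10^-8 M for the last 48 h of a 72 h incubation. Sulforhodamine B protein assay estimated viability/growth. GI50 (50% growth inhibition) derived; where not reached or exceeded, reported as greater or less than the highest or lowest concentration tested.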

MOLT-4 = test: Growth inhibition of human MOLT4 cells after 48 hrs by sulforhodamine B assay; assay type: functional; details: MOLT-4, 48 h
How it was run: (§1)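 NCI screen panel. Five 10-fold concentrations from 10^-4 to 10^-8 M. Exposure for the last 48 h of a 72 h incubation. Growth estimated by sulforhodamine B protein assay. GI50 is the concentration giving 50% growth inhibition. Where that level was not reached or was exceeded, the value is given as above or below the highest or lowest concentration tested.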

[1] = Growth inhibition of human […] cells after 48 hrs by sulforhodamine B assay; assay type: functional; how it was run: as §1
A549 = test: Growth inhibition of human A549 cells after 48 hrs by sulforhodamine B assay; assay type: functional; details: A549, 48 h; how it was run: as §1
HOP-92 = test: Growth inhibition of human HOP92 cells after 48 hrs by sulforhodamine B assay; assay type: functional; details: HOP-92, 48 h; how it was run: as §1
NCI-H226 = test: Growth inhibition of human NCI-H226 cells after 48 hrs by sulforhodamine B assay; assay type: functional; details: NCI-H226, 48 h; how it was run: as §1
NCI-H23 = test: Growth inhibition of human NCI-H23 cells after 48 hrs by sulforhodamine B assay; assay type: functional; details: NCI-H23, 48 h; how it was run: as §1
NCI-H322M = test: Growth inhibition of human NCI-H322M cells after 48 hrs by sulforhodamine B assay; assay type: functional; how it was run: as §1
NCI-H460 = test: Growth inhibition of human NCI-H460 cells after 48 hrs by sulforhodamine B assay; assay type: functional; details: NCI-H460, 48 h; how it was run: as §1
COLO 205 = test: Growth inhibition of human COLO205 cells after 48 hrs by sulforhodamine B assay; assay type: functional; details: COLO 205, 48 h; how it was run: as §1
HCT-116 = test: Growth inhibition of human HCT116 cells after 48 hrs by sulforhodamine B assay; assay type: functional; details: HCT-116, 48 h; how it was run: as §1
HCT-15 = test: Growth inhibition of human HCT15 cells after 48 hrs by sulforhodamine B assay; assay type: functional; details: HCT-15, 48 h; how it was run: as §1
HT-29 = test: Growth inhibition of human HT-29 cells after 48 hrs by sulforhodamine B assay; assay type: functional; details: HT-29, 48 h; how it was run: as §1
SW-620 = test: Growth inhibition of human SW620 cells after 48 hrs by sulforhodamine B assay; assay type: functional; details: SW-620, 48 h
How it was run: (§2)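 NCI in vitro panel screen. Compounds tested at five 10-fold dilutions, 10^-4 to 10^-8 M. Cells in 96-well plates were exposed for the last 48 h of a 72 h incubation. Viability/growth was read by sulforhodamine B protein assay. GI50 is the concentration giving 50% growth inhibition. Values beyond the tested range are reported as greater or less than the maximum or minimum concentration.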

SF-268 = test: Growth inhibition of human SF268 cells after 48 hrs by sulforhodamine B assay; assay type: functional; details: SF-268, 48 h; how it was run: as §1
SF-295 = test: Growth inhibition of human SF295 cells after 48 hrs by sulforhodamine B assay; assay type: functional; details: SF-295, 48 h; how it was run: as §1
SF-539 = test: Growth inhibition of human SF539 cells after 48 hrs by sulforhodamine B assay; assay type: functional; details: SF-539, 48 h; how it was run: as §1
SNB-19 = test: Growth inhibition of human SNB19 cells after 48 hrs by sulforhodamine B assay; assay type: functional; details: SNB-19, 48 h; how it was run: as §2
SNB-75 = test: Growth inhibition of human SNB75 cells after 48 hrs by sulforhodamine B assay; assay type: functional; details: SNB-75, 48 h; how it was run: as §2
U-251 = test: Growth inhibition of human U251 cells after 48 hrs by sulforhodamine B assay; assay type: functional; details: U-251, 48 h; how it was run: as §2
LOX IMVI = test: Growth inhibition of human LOXIMVI cells after 48 hrs by sulforhodamine B assay; assay type: functional; how it was run: as §1
Malme-3M = test: Growth inhibition of human MALME-3M cells after 48 hrs by sulforhodamine B assay; assay type: functional; how it was run: as §1
M14 = test: Growth inhibition of human M14 cells after 48 hrs by sulforhodamine B assay; assay type: functional; details: M14, 48 h; how it was run: as §1
SK-MEL-2 = test: Growth inhibition of human SK-MEL-2 cells after 48 hrs by sulforhodamine B assay; assay type: functional; details: SK-MEL-2, 48 h; how it was run: as §1
UACC-257 = test: Growth inhibition of human UACC257 cells after 48 hrs by sulforhodamine B assay; assay type: functional; details: UACC-257, 48 h; how it was run: as §2
UACC-62 = test: Growth inhibition of human UACC62 cells after 48 hrs by sulforhodamine B assay; assay type: functional; details: UACC-62, 48 h; how it was run: as §2
OVCAR-3 = test: Growth inhibition of human OVCAR-3 cells after 48 hrs by sulforhodamine B assay; assay type: functional; details: OVCAR-3, 48 h; how it was run: as §1
OVCAR-4 = test: Growth inhibition of human OVCAR4 cells after 48 hrs by sulforhodamine B assay; assay type: functional; details: OVCAR-4, 48 h; how it was run: as §1
OVCAR-8 = test: Growth inhibition of human OVCAR8 cells after 48 hrs by sulforhodamine B assay; assay type: functional; details: OVCAR-8, 48 h; how it was run: as §1
SK-OV-3 = test: Growth inhibition of human SKOV3 cells after 48 hrs by sulforhodamine B assay; assay type: functional; details: SK-OV-3, 48 h; how it was run: as §1
A498 = test: Growth inhibition of human A498 cells after 48 hrs by sulforhodamine B assay; assay type: functional; details: A498, 48 h; how it was run: as §1
ACHN = test: Growth inhibition of human ACHN cells after 48 hrs by sulforhodamine B assay; assay type: functional; how it was run: as §1
RXF 393 = test: Growth inhibition of human RXF393 cells after 48 hrs by sulforhodamine B assay; assay type: functional; details: RXF 393, 48 h; how it was run: as §1
TK-10 = test: Growth inhibition of human TK10 cells after 48 hrs by sulforhodamine B assay; assay type: functional; details: TK-10, 48 h; how it was run: as §2
NCI/ADR-RES = test: Growth inhibition of human NCI/ADR-RES cells after 48 hrs by sulforhodamine B assay; assay type: functional; how it was run: as §1
MDA-MB-231 = test: Growth inhibition of human MDA-MB-231 cells after 48 hrs by sulforhodamine B assay; assay type: functional; details: MDA-MB-231, 48 h; how it was run: as §1
[2] = Growth inhibition of human Hs 578T cells after 48 hrs by sulforhodamine B assay; assay type: functional; how it was run: as §1
MDA-MB-435 = test: Growth inhibition of human MDA-MB-435 cells after 48 hrs by sulforhodamine B assay; assay type: functional; details: MDA-MB-435, 48 h; how it was run: as §1
BT-549 = test: Growth inhibition of human BT549 cells after 48 hrs by sulforhodamine B assay; assay type: functional; details: BT-549, 48 h; how it was run: as §1
T47D = test: Growth inhibition of human T47D cells after 48 hrs by sulforhodamine B assay; assay type: functional; how it was run: as §2

Compound `O=C(c1cc(Cl)cc(Cl)c1)N1CCN(C(=O)c2cc(Cl)cc(Cl)c2)C1=S` has an IC50 (MT4) of 13 µM, a GI50 (HL-60(TB)) of 3.3 µM and a GI50 (MOLT-4) of 3.4 µM. It also gave a GI50 [1] of 1.5 µM, a GI50 (A549) of 18.4 µM and a GI50 (HOP-92) of 3.2 µM. The GI50 (NCI-H226) was 23.7 µM, the GI50 (NCI-H23) was 14.8 µM and the GI50 (NCI-H322M) was 16.8 µM. For the same compound, the GI50 (NCI-H460) was 20.8 µM, the GI50 (COLO 205) was 18.3 µM and the GI50 (HCT-116) was 16.9 µM. It also gave a GI50 (HCT-15) of 13.5 µM, a GI50 (HT-29) of 22.2 µM and a GI50 (SW-620) of 11.1 µM. For the same compound, the GI50 (SF-268) was 14.1 µM, the GI50 (SF-295) was 19.5 µM and the GI50 (SF-539) was 12.8 µM. The GI50 (SNB-19) was 19 µM, the GI50 (SNB-75) was 14.1 µM and the GI50 (U-251) was 12.9 µM. The GI50 (LOX IMVI) was 3 µM, the GI50 (Malme-3M) was 9.8 µM and the GI50 (M14) was 11.9 µM. It also gave a GI50 (SK-MEL-2) of 16.1 µM, a GI50 (UACC-257) of 15.5 µM and a GI50 (UACC-62) of 15.6 µM. The GI50 (OVCAR-3) was 10.2 µM, the GI50 (OVCAR-4) was 18 µM and the GI50 (OVCAR-8) was 15.3 µM. It also gave a GI50 (SK-OV-3) of 15.3 µM, a GI50 (A498) of 15.5 µM and a GI50 (ACHN) of 17.4 µM. It also gave a GI50 (RXF 393) of 12.7 µM, a GI50 (TK-10) of 10.7 µM and a GI50 (NCI/ADR-RES) of 31.7 µM. For the same compound, the GI50 (MDA-MB-231) was 16.2 µM, the GI50 [2] was 21.4 µM and the GI50 (MDA-MB-435) was 9 µM. For the same compound, the GI50 (BT-549) was 22.4 µM and the GI50 (T47D) was 6.5 µM.

In the case of `O=C(c1ccco1)N1CCN(C(=O)c2ccco2)C1=S`, the IC50 (MT4) is reported as 7.4 µM, the GI50 (HL-60(TB)) is reported as 4 µM and the GI50 (MOLT-4) is reported as 0.3 µM. It also gave a GI50 [1] of 2 µM, a GI50 (A549) of 9.8 µM and a GI50 (HOP-92) of 12.7 µM. For the same compound, the GI50 (NCI-H226) was 28.7 µM, the GI50 (NCI-H23) was 19.5 µM and the GI50 (NCI-H322M) was 15.7 µM. The GI50 (NCI-H460) was 3.3 µM, the GI50 (COLO 205) was 9.4 µM and the GI50 (HCT-116) was 7.3 µM. The GI50 (HCT-15) was 4.1 µM, the GI50 (HT-29) was 5 µM and the GI50 (SW-620) was 5.5 µM. For the same compound, the GI50 (SF-268) was 2.7 µM, the GI50 (SF-295) was 16.9 µM and the GI50 (SF-539) was 3 µM. It also gave a GI50 (SNB-19) of 25.4 µM, a GI50 (SNB-75) of 10.4 µM and a GI50 (U-251) of 9 µM. The GI50 (LOX IMVI) was 3.4 µM, the GI50 (Malme-3M) was 3.7 µM and the GI50 (M14) was 7.7 µM. It also gave a GI50 (SK-MEL-2) of 14.2 µM, a GI50 (UACC-257) of 4.6 µM and a GI50 (UACC-62) of 3.2 µM. For the same compound, the GI50 (OVCAR-3) was 2.7 µM, the GI50 (OVCAR-4) was 15.6 µM and the GI50 (OVCAR-8) was 8.8 µM. The GI50 (SK-OV-3) was 16 µM, the GI50 (A498) was 16.6 µM and the GI50 (ACHN) was 4.7 µM. For the same compound, the GI50 (RXF 393) was 3.6 µM, the GI50 (TK-10) was 6.3 µM and the GI50 (NCI/ADR-RES) was 15.6 µM. For the same compound, the GI50 (MDA-MB-231) was 12.2 µM, the GI50 [2] was 6.8 µM and the GI50 (MDA-MB-435) was 4 µM. For the same compound, the GI50 (BT-549) was 4.6 µM and the GI50 (T47D) was 4.9 µM.
